Reference: ChEMBL document CHEMBL1148605, “Synthesis and preliminary in vitro investigation of bivalent ligands containing homo- and heterodimeric pharmacophores at mu, delta, and kappa opioid receptors” (J Med Chem, 2006)

How the values were obtained:
Mu-type opioid receptor [1] = biological target: T1, Mu-type opioid receptor (Homo sapiens, UniProt P35372); assay: biochemical; assay type: cell-based, CHO
[2] = biological target: Delta-type opioid receptor (Homo sapiens, UniProt P41143); assay: Displacement of [3H]naltrindole from human delta opioid receptor expressed in CHO cells; assay type: cell-based
Summary of the method: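 Competition binding on membranes of CHO cells stably expressing human δ receptor, using [3H]naltrindole and 12 compound concentrations. Incubated 3 h at 25 °C in 50 mM Tris-HCl, pH 7.5.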

[3] = biological target: T2, Kappa-type opioid receptor (Homo sapiens, UniProt P41145); assay: biochemical; assay type: cell-based, CHO
[4] = biological target: T2, Kappa-type opioid receptor; assay: Functional activity at human kappa opioid receptor expressed CHO cells by [35S]GTPgammaS binding assay; assay type: cell-based
[5] = biological target: T2, Kappa-type opioid receptor; assay: Activity at human kappa opioid receptor expressed in CHO cells by [35S]GTP-gamma-S binding assay; assay type: functional, cell-based
Mu-type opioid receptor [6] = biological target: T1, Mu-type opioid receptor; assay: Activity at human mu opioid receptor expressed in CHO cells by [35S]GTP-gamma-S binding assay; assay type: functional, cell-based
Mu-type opioid receptor [7] = biological target: T1, Mu-type opioid receptor; assay: Functional activity at human mu opioid receptor expressed in CHO cells by [35S]GTP-gamma-S binding assay; assay type: cell-based
Summary of the method: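 Human µ receptor stably expressed in CHO cells; membranes at 7.5 µg protein/tube, incubated 60 min at 30 °C with 12 compound concentrations, 3 µM GDP and […] [35S]GTPγS in pH 7.4 Tris/MgCl2/NaCl/EGTA buffer. […] Antagonist mode used 200 nM DAMGO. At least 3 experiments in triplicate.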

[8] = Displacement of [3H]naltrindole from human delta opioid receptor expressed in CHO cells
[9] = biological target: T2, Kappa-type opioid receptor; assay: Activity at human kappa opioid receptor expressed in CHO cells by [35S]GTPgammaS binding assay at 10 uM; assay type: functional, cell-based
Summary of the method: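 Membranes from CHO cells stably expressing human κ receptor (15 µg protein/tube), 12 compound concentrations, 60 min at 30 °C in Tris-HCl/MgCl2/NaCl/EGTA buffer pH 7.4 with 3 µM GDP and […] [35S]GTPγS. Filtration count, expressed as % stimulation over basal, giving Emax and EC50. […] At least 3 experiments in triplicate.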

T1 sequence (P35372 whole entry): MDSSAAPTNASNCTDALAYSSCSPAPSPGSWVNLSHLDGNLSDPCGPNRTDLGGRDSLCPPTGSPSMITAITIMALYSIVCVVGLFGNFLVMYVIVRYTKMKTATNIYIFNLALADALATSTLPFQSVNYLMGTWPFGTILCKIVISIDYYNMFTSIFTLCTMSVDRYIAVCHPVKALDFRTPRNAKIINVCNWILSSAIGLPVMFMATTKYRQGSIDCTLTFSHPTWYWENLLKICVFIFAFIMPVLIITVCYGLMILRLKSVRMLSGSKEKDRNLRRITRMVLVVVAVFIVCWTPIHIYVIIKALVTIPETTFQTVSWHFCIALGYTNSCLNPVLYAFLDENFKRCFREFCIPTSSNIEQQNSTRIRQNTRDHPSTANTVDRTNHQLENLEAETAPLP
Chain of Delta-type opioid receptor (P41143 whole entry): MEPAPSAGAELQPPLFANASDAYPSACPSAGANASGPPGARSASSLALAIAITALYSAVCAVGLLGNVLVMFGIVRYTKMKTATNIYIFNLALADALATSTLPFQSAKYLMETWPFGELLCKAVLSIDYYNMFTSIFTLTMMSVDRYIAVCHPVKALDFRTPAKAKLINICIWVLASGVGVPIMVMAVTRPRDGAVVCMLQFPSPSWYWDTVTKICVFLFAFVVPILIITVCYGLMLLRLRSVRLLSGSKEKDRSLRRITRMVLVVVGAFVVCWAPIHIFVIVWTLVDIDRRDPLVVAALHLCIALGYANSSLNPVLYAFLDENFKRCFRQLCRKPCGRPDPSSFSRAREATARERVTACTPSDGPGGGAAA
T2 sequence (P41145 whole entry): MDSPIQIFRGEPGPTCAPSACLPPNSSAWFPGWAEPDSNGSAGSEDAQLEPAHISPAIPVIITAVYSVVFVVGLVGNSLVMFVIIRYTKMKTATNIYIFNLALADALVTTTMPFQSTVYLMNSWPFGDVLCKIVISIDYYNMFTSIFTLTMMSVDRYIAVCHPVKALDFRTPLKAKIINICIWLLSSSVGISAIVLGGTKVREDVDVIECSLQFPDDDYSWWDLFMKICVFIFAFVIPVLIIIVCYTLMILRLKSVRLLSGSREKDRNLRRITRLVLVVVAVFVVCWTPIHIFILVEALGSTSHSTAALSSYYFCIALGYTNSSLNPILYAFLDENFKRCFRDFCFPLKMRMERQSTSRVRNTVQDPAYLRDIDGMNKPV

## O=C(CCCCCCCCC(=O)Oc1ccc2c(c1)[C@@]13CCCCC1[C@@H](C2)N(CC1CCC1)CC3)Oc1ccccc1 (some centres not stated)
Mu-type opioid receptor [1]
  Ki: 0.44 nM
[2]
  Ki: 11 nM
[3]
  Ki: 0.3 nM
[4]; filed as agonist
  Activity: Agonist
[5]
  EC50: 3.8 nM
  Emax: 170%
Mu-type opioid receptor [6]
  EC50: 5.1 nM
  Emax: 93%
Mu-type opioid receptor [7]; filed as agonist
  Activity: Agonist

## Oc1ccc2c(c1)[C@@]13CCCC[C@H]1[C@@H](C2)N(CC1CC1)CC3
Mu-type opioid receptor [7]; filed as partial agonist
  Activity: Partial agonist

## O=C(/C=C/C(=O)Nc1ccc2c(c1)[C@@]13CCCCC1[C@@H](C2)N(CC1CCC1)CC3)Nc1ccc2c(c1)[C@@]13CCCCC1[C@@H](C2)N(CC1CCC1)CC3 (some centres not stated)
Mu-type opioid receptor [1]
  Ki: 13 nM
[2]
  Ki: 160 nM
[3]
  Ki: 7.3 nM

## C#CCN1CC[C@]23CCCC[C@H]2[C@H]1Cc1ccc(O)cc13
Mu-type opioid receptor [1]
  Ki: 0.003 nM
[3]
  Ki: 0.003 nM
[8]
  Ki: 0.62 nM

## O=C(CCCCCCCCC(=O)Oc1ccc2c(c1)[C@@]13CCCCC1[C@@H](C2)N(CC1CCC1)CC3)Nc1ccc2c(c1)[C@@]13CCCCC1[C@@H](C2)N(CC1CCC1)CC3 (some centres not stated)
Mu-type opioid receptor [1]
  Ki: 0.65 nM
[2]
  Ki: 12 nM
[3]
  Ki: 0.38 nM
[4]; filed as partial agonist
  Activity: Partial agonist
[5]
  EC50: 8.8 nM
  Emax: 55%
Mu-type opioid receptor [6]
  EC50: 4.4 nM
  Emax: 56%
  IC50: 150 nM
  Imax: 61%
[9]
  Imax: 65 µM
Mu-type opioid receptor [7]; filed as partial agonist
  Activity: Partial agonist

## O=C(/C=C/C=C/C(=O)Oc1ccc2c(c1)[C@@]13CCCCC1[C@@H](C2)N(CC1CCC1)CC3)Oc1ccc2c(c1)[C@@]13CCCCC1[C@@H](C2)N(CC1CCC1)CC3 (some centres not stated)
Mu-type opioid receptor [1]
  Ki: 2.8 nM
[2]
  Ki: 28 nM
[3]
  Ki: 0.62 nM
[4]; filed as agonist
  Activity: Agonist
[5]
  EC50: 17 nM
  Emax: 91%
Mu-type opioid receptor [6]
  EC50: 19 nM
  Emax: 96%
Mu-type opioid receptor [7]; filed as agonist
  Activity: Agonist

## CN1CC[C@]23c4c5ccc(OC(=O)CCCCCCCCC(=O)Oc6ccc7c(c6)[C@@]68CCCCC6[C@@H](C7)N(CC6CCC6)CC8)c4O[C@H]2[C@@H](O)C=C[C@H]3[C@H]1C5 (some centres not stated)
Mu-type opioid receptor [1]
  Ki: 0.22 nM
[2]
  Ki: 3.9 nM
[3]
  Ki: 0.11 nM
[4]; filed as agonist
  Activity: Agonist
[5]
  EC50: 2.3 nM
  Emax: 150%
Mu-type opioid receptor [6]
  EC50: 2.5 nM
  Emax: 110%
Mu-type opioid receptor [7]; filed as agonist
  Activity: Agonist

## O=C(O)CCCCCCCCC(=O)Oc1ccc2c(c1)[C@@]13CCCCC1[C@@H](C2)N(CC1CCC1)CC3 (some centres not stated)
Mu-type opioid receptor [1]
  Ki: 0.71 nM
[2]
  Ki: 18 nM
[3]
  Ki: 0.29 nM
[4]; filed as agonist
  Activity: Agonist
[5]
  EC50: 2.8 nM
  Emax: 75%
Mu-type opioid receptor [6]
  EC50: 3 nM
  Emax: 110%
Mu-type opioid receptor [7]; filed as agonist
  Activity: Agonist

## Oc1ccc2c(c1)[C@]13CCCCC1[C@H](C2)N(CC1CCC1)CC3 (single isomer, unassigned; (+))
[2]
  Ki: > 10000 nM
[3]
  Ki: 55 nM

## O=C(CCC(=O)Oc1ccc2c(c1)[C@@]13CCCCC1[C@@H](C2)N(CC1CCC1)CC3)Oc1ccc2c(c1)[C@@]13CCCCC1[C@@H](C2)N(CC1CCC1)CC3 (some centres not stated)
Mu-type opioid receptor [1]
  Ki: 0.16 nM
[2]
  Ki: 9.4 nM
[3]
  Ki: 0.076 nM

## C#CCN1CC[C@]23CCCCC2[C@H]1Cc1ccc(OC(=O)CCCCCCCCC(=O)Oc2ccc4c(c2)[C@@]25CCCCC2[C@@H](C4)N(CC#C)CC5)cc13 (some centres not stated)
Mu-type opioid receptor [1]
  Ki: 14 nM
[2]
  Ki: 190 nM
[3]
  Ki: 10 nM

## Oc1ccc2c(c1)[C@@]13CCCC[C@H]1[C@@H](C2)N(CC1CCC1)CC3
[4]; filed as agonist
  Activity: Agonist
Mu-type opioid receptor [6]
  Imax: 50%
Mu-type opioid receptor [7]; filed as partial agonist
  Activity: Partial agonist

## O=C(CCC(=O)Nc1ccc2c(c1)[C@@]13CCCCC1[C@@H](C2)N(CC1CCC1)CC3)Nc1ccc2c(c1)[C@@]13CCCCC1[C@@H](C2)N(CC1CCC1)CC3 (some centres not stated)
Mu-type opioid receptor [1]
  Ki: 3.3 nM
[3]
  Ki: 3.8 nM

## O=C(CCCCCCCCC(=O)Oc1ccc2c(c1)[C@@]13CCCCC1[C@@H](C2)N(CC1CC1)CC3)Oc1ccc2c(c1)[C@@]13CCCCC1[C@@H](C2)N(CC1CCC1)CC3 (single isomer, unassigned; (-))
Mu-type opioid receptor [1]
  Ki: 0.34 nM
[2]
  Ki: 4.4 nM
[3]
  Ki: 0.23 nM
[4]; filed as agonist
  Activity: Agonist
[5]
  EC50: 2.5 nM
  Emax: 110%
Mu-type opioid receptor [6]
  EC50: 2.9 nM
  Emax: 41%
  IC50: 96 nM
  Imax: 64%
Mu-type opioid receptor [7]; filed as partial agonist
  Activity: Partial agonist

## O=C(/C=C/C(=O)Oc1ccc2c(c1)[C@@]13CCCC[C@H]1[C@@H](C2)N(CC1CCC1)CC3)Oc1ccc2c(c1)[C@@]13CCCC[C@H]1[C@@H](C2)N(CC1CCC1)CC3
[3]
  Ki: 0.08 nM

## Oc1ccc2c(c1)[C@]13CCCCC1[C@H](C2)N(CC1CC1)CC3 (single isomer, unassigned; (+))
[2]
  Ki: 13 nM

## Nc1ccc2c(c1)[C@@]13CCCC[C@H]1[C@@H](C2)N(CC1CCC1)CC3
Mu-type opioid receptor [1]
  Ki: 3.7 nM
[3]
  Ki: 1.8 nM

## O=C(CCCCCCCCC(=O)Nc1ccc2c(c1)[C@@]13CCCCC1[C@@H](C2)N(CC1CCC1)CC3)Nc1ccc2c(c1)[C@@]13CCCCC1[C@@H](C2)N(CC1CCC1)CC3 (some centres not stated)
Mu-type opioid receptor [1]
  Ki: 5.7 nM
[2]
  Ki: 38 nM
[3]
  Ki: 7.5 nM

## O=C(CCCCCCCCC(=O)Oc1ccc2c(c1)[C@]13CCCCC1[C@H](C2)N(CC1CCC1)CC3)Oc1ccc2c(c1)[C@]13CCCCC1[C@H](C2)N(CC1CCC1)CC3 (some centres not stated)
Mu-type opioid receptor [1]
  Ki: 130 nM
[2]
  Ki: 700 nM
[3]
  Ki: 130 nM

## O=C(CCCCCCCCC(=O)Oc1ccc2c(c1)[C@]13CCCCC1[C@H](C2)N(CC1CCC1)CC3)Oc1ccc2c(c1)[C@@]13CCCCC1[C@@H](C2)N(CC1CCC1)CC3 (single isomer, unassigned; (+))
Mu-type opioid receptor [1]
  Ki: 2.2 nM
[2]
  Ki: 23 nM
[3]
  Ki: 1.2 nM
[4]; filed as agonist
  Activity: Agonist
[5]
  EC50: 7.9 nM
  Emax: 77%
Mu-type opioid receptor [6]
  Emax: 28%
  IC50: 460 nM
  Imax: 71%

## C[C@@H](NC(=O)[C@@H](N)Cc1ccc(O)cc1)C(=O)NCC(=O)N(C)[C@@H](Cc1ccccc1)C(=O)NCCO
Mu-type opioid receptor [7]; filed as agonist
  Activity: Agonist

## O=C(CCCCCCCCC(=O)Oc1ccc2c(c1)[C@@]13CCCCC1[C@@H](C2)N(C[C@@H]1CCCO1)CC3)Oc1ccc2c(c1)[C@@]13CCCCC1[C@@H](C2)N(C[C@@H]1CCCO1)CC3 (some centres not stated)
Mu-type opioid receptor [1]
  Ki: 0.67 nM
[2]
  Ki: 8.3 nM
[3]
  Ki: 1.2 nM
[4]; filed as agonist
  Activity: Agonist
[5]
  EC50: 8.8 nM
  Emax: 140%
Mu-type opioid receptor [6]
  EC50: 12 nM
  Emax: 69%
  IC50: 360 nM
  Imax: 48%

## Oc1ccc2c(c1)[C@@]13CCCCC1[C@@H](C2)N(C[C@@H]1CCCO1)CC3 (some centres not stated)
Mu-type opioid receptor [1]
  Ki: 0.01 nM
[3]
  Ki: 0.15 nM
[8]
  Ki: 0.27 nM
